Screening data (PubChem BioAssay)
Most compounds without a hit are left out; they make up all but 2.9% or so of the library.
GalR3 antagonist: GalR3 antagonists in HEK293 cells, primary screen, cell-based, fluorescence readout | Galanin receptor type 3 (Homo sapiens), O60755 | HEK293 GalR3-CNG cAMP membrane potential fluorescence; galR3 body fused to GalR1 C-terminus | inhibition, % at 3 µM | 360,000 compounds, 0.44% hits;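 active = inhibition above the screen-wide average plus 3 SD, cut at about 13% in these data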;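 also: forskolin and galanin both at EC90 stimulate the cells; cAMP rise reported by CNG channel membrane potential dye signal; 0% = forskolin plus galanin with DMSO and 100% = forskolin alone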
Target sequence (O60755 1-299 limits assumed): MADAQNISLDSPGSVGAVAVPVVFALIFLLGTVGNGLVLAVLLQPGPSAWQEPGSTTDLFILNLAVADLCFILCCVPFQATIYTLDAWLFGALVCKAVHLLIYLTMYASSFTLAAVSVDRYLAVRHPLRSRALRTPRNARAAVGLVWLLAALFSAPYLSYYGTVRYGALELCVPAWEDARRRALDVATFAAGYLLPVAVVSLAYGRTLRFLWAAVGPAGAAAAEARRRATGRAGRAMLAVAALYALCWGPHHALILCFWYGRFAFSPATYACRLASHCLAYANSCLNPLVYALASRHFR
Efflux pump inh: inhibitors of Candida efflux pumps in yeast, primary screen, S. cerevisiae, Nile Red, multiplex; 330,000 compounds, 0.44% hits; inhibition, % at 10 µM; S. cerevisiae Candida pump triplex;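 active = plate passing quality check with inhibition over a set limit, or well fluorescence over plate mean plus 4 SD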;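 also: Nile Red retained in pooled yeast measured as flow cytometry median fluorescence; 0% = buffer negative control and 100% = Enniatin B positive control; higher means more Nile Red kept so more efflux inhibition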
H9c2 TAG inh: inhibitors of triacylglycerol accumulation, primary screen, cell-based, uHTS, fluorescence, H9c2; inhibition, % at 12.5 µM; 230,000 compounds, 0.66% hits; H9c2 cells, Nile Red lipid (TAG) fluorescence; cells loaded with 200 µM oleic acid;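 active = pattern-corrected inhibition of lipid staining of at least 50% with the nuclear-stain viability signal not falling by more than 50%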;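 also: 0% = DMSO wells and 100% = triacsin C control wells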
MC4R antag cAMP: MC4R antagonists of cAMP signaling, primary screen, cell-based, TR-FRET, antagonist arm of biased-ligand search; MC4R-expressing cells, MTII-stimulated cAMP, LANCE TR-FRET; inhibition, % at 6.5 µM; 360,000 compounds, 0.48% hits;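 active = inhibition above its plate's cutoff, the mean of tested wells on that plate plus 3 SD, cut at about 29% in these data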;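 also: 0% = Melanotan II alone and 100% = Melanotan II plus saturating MCL0020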
Target sequence (P32245 whole entry, looked up): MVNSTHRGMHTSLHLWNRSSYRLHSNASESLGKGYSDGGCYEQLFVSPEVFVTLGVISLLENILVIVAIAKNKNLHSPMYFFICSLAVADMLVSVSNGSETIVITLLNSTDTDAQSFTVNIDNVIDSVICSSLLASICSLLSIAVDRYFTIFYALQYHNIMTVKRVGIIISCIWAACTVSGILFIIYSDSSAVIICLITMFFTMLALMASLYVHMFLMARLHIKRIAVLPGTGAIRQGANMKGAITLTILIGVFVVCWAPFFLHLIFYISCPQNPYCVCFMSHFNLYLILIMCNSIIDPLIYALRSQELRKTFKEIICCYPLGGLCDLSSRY
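Material – human MC4R-expressing U2OS cells · Repeats – no replicates · Detection – TR-FRET with Eu-cAMP and labeled anti-cAMP, 671 nm · Times – compound 30 min, challenge 1 h, detection 1 h · Compound – single nominal compound dose of 6.5 µM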
Calb FLC: C. albicans growth inhibition with fluconazole, primary screen, CaCi-2 strain, Alamar Blue fluorescence. C. albicans CaCi-2 + fluconazole, 48 h. growth inhibition, % (concentration not given with the values). 300,000 compounds, 0.57% hits. AID 1979, 2009;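 active = growth inhibition above about 58% in most replicates, limit read from the data, passing the limit was not always enough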;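 also: all wells also contain fluconazole at 8 µg/ml as a sub-toxic cotreatment; 0% = median of DMSO wells and 100% = median of geldanamycin control wells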
MC4R ag barr: MC4R agonists recruiting beta-arrestin, primary screen, cell-based, luminescence, agonist arm of biased-ligand search | 360,000 compounds, 0.98% hits | U2OS MC4R beta-arrestin complementation; percent of melanotan II response, DMSO zero | Melanocortin receptor 4 (Homo sapiens), P32245 | activation, % at 8.9 µM;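 active = activation above a per-plate cutoff, the mean activation of sample wells on that plate plus 3 SD, cut at about 8% in these data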
GalR3 antag conf: GalR3 antagonist hit confirmation, cell-based, fluorescence, triplicate; shares compounds with GalR3 antagonist; HEK293 GalR3 CNG cAMP biosensor, membrane potential fluorescence; galR3 fused to GalR1 carboxy tail; challenged with forskolin and galanin at EC90; inhibition, % at 3 µM; 1,600 compounds, 59% hits; AID 652245, 2013;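 active = inhibition above the primary screen's cutoff, the mean inhibition of all screened compounds plus 3 SD, cut at about 13% in these data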;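 also: 0% = forskolin plus galanin and 100% = forskolin alone with DMSO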
HEK-CNG parental: nonspecific cAMP agonists in parental HEK-CNG cells, counter-screen for GalR3 antagonist project, cell-based, fluorescence, high throughput; 1,600 compounds, 10% hits; shares compounds with GalR3 antagonist; activation, % at 3 µM; HEK293-CNG parental cells, cAMP membrane potential fluorescence; normalised: DMSO wells 0%, forskolin wells 100%; in the data active = activation above about 1.3%
Starred values were filed as active, the others as inactive; ? = inconclusive; · = no result shown.

SMILES | GalR3 antagonist | Efflux pump inh | H9c2 TAG inh | MC4R antag cAMP | Calb FLC | MC4R ag barr | GalR3 antag conf | HEK-CNG parental
COC(=O)C1=C(C)N(C)C(=NCc2ccccc2)NC1c1ccccc1 (stereo not given) | -5 | · | · | · | · | · | · | ·
COc1ccc(Nc2cc3n(c(=O)n2)CCc2cc(OC)c(OC)cc2-3)cc1 | 21* | 1 | · | -15 | 2 | -1 | 59* | 0
COc1cc(/C=C2\SC(c3ccc(C)cc3)=NC2=O)ccc1O | 17* | 0 | · | 6 | -1 | 1 | 5 | 0
O=C(NCc1ccccc1)[C@@H]1C[C@H]1[C@@H](NP(=O)(c1ccccc1)c1ccccc1)c1ccccc1 | -5 | · | 25 | 6 | 1 | -2 | · | ·
O=C(CCCCl)Oc1ccc2cc(-c3ccc4ccccc4n3)c(=O)oc2c1 | 14* | 0 | · | 20 | -24 | -1 | 13* | 0
O=C(Nc1ccccc1)Nc1cc([N+](=O)[O-])ccc1F | 21* | -1 | · | 0 | 8 | -2 | -3 | -1
CCN(CC)S(=O)(=O)c1ccc(C(=O)Nc2ccc(Cc3ccncc3)cc2)cc1 | 34* | 0 | -24 | 10 | 19 | 0 | 76* | 0
C[C@H](CO)N1C[C@H](C)[C@@H](CN(C)C(=O)Nc2ccc(C(F)(F)F)cc2)Oc2c(NC(=O)CCC(F)(F)F)cccc2C1=O | -6 | 0 | -10 | 0 | · | -1 | · | ·
Cn1c(=O)c2cc(NC(=O)CCc3cccnc3)ccc2n1Cc1ccc(F)cc1 | -5 | · | -4 | 15 | · | -2 | · | ·
C[C@H](CO)N1C[C@H](C)[C@@H](CN(C)C(=O)Nc2ccc3c(c2)OCCO3)OCc2cn(nn2)CCCC1=O | -6 | · | · | · | · | · | · | ·
CC(=O)Nc1cc(-c2cccc(C(=O)NCCO)c2)cn2c(-c3ccc(F)cc3)cnc12 | -7 | · | 6 | 23 | · | 3 | · | ·
COc1cc2c(cc1OC)-c1cc(NC3CCCCCC3)nc(=O)n1CC2 | 52* | 0 | · | -17 | -15 | 3 | 58* | 1
CC(Sc1nnc(CN2CCCC2)n1Cc1ccccc1)C(=O)Nc1ccc(F)c(F)c1F (stereo not given) | -8 | · | 14 | 17 | · | 4 | · | ·
CN(C)C1=NC[C@H](Cc2ccccc2)N1CCc1cccc(F)c1 | 6 | 0 | -12 | 7 | · | -1 | · | ·
Cc1cc(C(=O)N/N=C/c2c(C)nn(-c3ccccc3)c2Cl)n[nH]1 | 3 | 0 | -6 | -3 | 3 | -2 | · | ·
CC1CCCN(S(=O)(=O)c2cc(C(=O)NCCc3ccc(S(N)(=O)=O)cc3)ccc2Cl)C1 (stereo not given) | 75* | · | -25 | 10 | · | 0 | 15* | -1
COc1ccc(OCc2cc(=O)c3ccc4c(c3o2)C=CC(C)(C)O4)cc1OC | 6 | 0 | · | 4 | · | 0 | · | ·
CCCOc1nc2ccccc2cc1/C=C/C(=O)O | 14* | 0 | -11 | 12 | 31 | -5 | 6 | 1
CSc1ccc(CN2CCN(C(=O)c3ccc([N+](=O)[O-])cc3)CC2)cc1 | 102* | 0 | -14 | 6 | -8 | -2 | 106* | 0
O=C(COC(=O)c1ccc(F)cc1F)Nc1cc(S(=O)(=O)N2CCOCC2)ccc1Cl | -3 | · | 1 | 2 | · | -1 | · | ·
CC(=O)Oc1ccc(Cn2c(C)c(C(=O)NCCC#N)sc2=O)cc1 | 2 | · | 7 | 1 | · | 0 | · | ·
Cc1ccc(S(=O)(=O)Oc2ccccc2/C=N/Nc2ccc(C(=O)O)cc2)cc1 | 18* | 0 | 2 | 11 | -8 | 0 | 2 | 0
CC(C)(C)c1ccc(C(=O)Nc2ccc(Cl)cc2)cc1 | -1 | 0 | · | -2 | -2 | 3 | · | ·
CC1(C(=O)NCc2ccccc2)CSCC(=O)N1CCc1c[nH]c2ccccc12 (stereo not given) | -3 | · | · | · | · | · | · | ·
Cc1cccc(-n2ncc3c2CCCC3NC(=O)c2ccncc2)c1C (stereo not given) | 90* | · | -11 | -7 | · | 2 | 111* | -1
SMILES | GalR3 antagonist | Efflux pump inh | H9c2 TAG inh | MC4R antag cAMP | Calb FLC | MC4R ag barr | GalR3 antag conf | HEK-CNG parental
Nc1nc2c(ncn2[C@@H]2O[C@H](C(=O)N[C@H](Cc3ccccc3)C(=O)O)[C@@H](O)[C@H]2O)c(=O)[nH]1 | -6 | · | · | · | · | · | · | ·
COc1ccc(CN(C)c2ccc(S(=O)(=O)N3CCN(C)CC3)cc2[N+](=O)[O-])cc1OC | 103* | 0 | -23 | 0 | · | -2 | 127* | 0
COc1cc2c(cc1OC)-c1cc(Nc3ccccc3)nc(=O)n1CC2 | 44* | 0 | 11 | 2 | -3 | -1 | 57* | 1
COc1cc2c(c3c1c(=O)c1ccccc1n3C)C=CC(C)(C)O2 | -11 | · | · | · | · | · | · | ·
COC(=O)CCCn1cc(CN2CC(N3CCCCC3)CS2(=O)=O)nn1 (stereo not given) | 3 | · | · | · | · | · | · | ·
COc1ccc(C(=O)Nc2ccccc2C(=O)NC(Cc2ccc(O)cc2)C(=O)NNC(=O)c2ccccc2)cc1 (stereo not given) | 13* | 1 | · | 4 | ? | -1 | 6 | 0
CCCCC[C@H](O)/C=C/[C@H]1CCC(=O)[C@@H]1CCCCCCC(=O)N1CCCCC1CO (stereo not given in full) | 79* | 0 | · | 7 | -3 | 1 | 97* | 0
CN1CCN(C2CN(Cc3cn(Cc4ccccc4)nn3)S(=O)(=O)C2)CC1 (stereo not given) | -4 | · | · | · | · | · | · | ·
O=C(N[C@H](C(=O)N1CCC[C@H]1C(=O)NC1CCCC1)c1ccccc1)c1ccccc1 | -7 | · | · | · | · | · | · | ·
c1coc(-c2nc3c([nH]2)CCc2nonc2-3)c1 | 3 | 0 | · | 8 | 7 | 0 | · | ·
COc1ccc(Cl)cc1CN1CCOCC1 | 13* | 0 | 8 | -1 | 3 | -1 | 8 | 0
c1ccc(-c2ccc(C3=Nn4c(nnc4-c4cccs4)SC3)cc2)cc1 | 16* | 0 | -2 | 15 | 14 | -3 | 46* | 1.8*
